Sampled rows, rich in hits. Any-hit rate of the full collection: about 2.4%.
HTRA1 inhibitor = blocks human HTRA1 serine peptidase. AID 504803. Q92743. 0.5% of 340,000 active. inhibition, % at 5.96 µM. recombinant HTRA1, FP-rhodamine activity-based probe, fluorescence polarization; in the data active means inhibition above about 36%;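 further: 0% = enzyme with DMSO and 100% = wells lacking enzyme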
Target sequence (Q92743 whole entry, looked up): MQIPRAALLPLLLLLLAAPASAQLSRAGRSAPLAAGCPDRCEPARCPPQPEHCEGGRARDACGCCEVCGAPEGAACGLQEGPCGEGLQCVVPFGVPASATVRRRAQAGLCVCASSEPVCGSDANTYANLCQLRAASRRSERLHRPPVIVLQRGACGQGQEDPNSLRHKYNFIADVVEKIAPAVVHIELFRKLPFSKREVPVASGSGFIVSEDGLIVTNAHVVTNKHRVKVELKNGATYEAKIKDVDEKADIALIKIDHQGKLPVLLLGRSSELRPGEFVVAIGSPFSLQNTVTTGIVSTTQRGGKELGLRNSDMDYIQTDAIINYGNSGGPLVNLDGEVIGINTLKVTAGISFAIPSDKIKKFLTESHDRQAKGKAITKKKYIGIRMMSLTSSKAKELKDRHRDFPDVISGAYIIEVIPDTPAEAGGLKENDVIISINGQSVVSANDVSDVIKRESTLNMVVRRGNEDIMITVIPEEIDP
mABHD4 FP = inhibitors of mouse ABHD4; Q8VD66; purified mABHD4, FP-Rh probe fluorescence polarization; inhibition, % at 8.92 µM; 0.54% of 370,000 active;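 active means inhibition exceeding the mean over every tested compound plus 3 SD, cut at about 30% in these data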;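 further: 0% = plate median of compound wells and 100% = S159A mutant with DMSO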
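system = mouse ABHD4 enzyme, wild type | medium = HEPES pH 7.0, NaCl, Pluronic buffer | also added = FP-Rh probe | incubation = Enzyme–compound pre-incubation 45 min, then probe 60 min, both 25 °C | technique = fluorescence polarization, excitation 525 nm, emission 598 nm, BODIPY TMR filters | controls = S159A mutant high control, sample median low control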
SIAE inh = blocks human sialic acid acetylesterase; Q9HAT2; SIAE FP-Rh probe binding, fluorescence polarization; inhibition, % at 9.66 µM; 0.69% of 370,000 active; AID 1053197;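 active means inhibition above a cutoff: mean of compounds within the control limits plus 3 SD of those, cut at about 17% in these data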;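 further: 0% = plate median of compound wells and 100% = probe without SIAE protein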
JMJD2C inh = inhibitors of human GASC-1 (JMJD2C) demethylase; GST-JMJD2C(1-420) H3K9me3 demethylation, DELFIA europium; inhibition, % at 2.35 µM; 0.069% of 330,000 active;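 active means more than half of a compound's replicate wells show inhibition beyond 50%, single wells judged on their own value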;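 further: signal counts dimethyl H3K9 product captured on neutravidin plate; 0% = median of DMSO wells and 100% = 0.3 times that DMSO median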
PRMT1 FP inh = blocks human protein arginine methyltransferase 1; recombinant PRMT1, activity-based probe fluorescence polarization; inhibition, % at 2.79 µM; 1.3% of 370,000 active; Q99873; AID 652257;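 active means inhibition above about 21% made by adding two undisclosed values, limit read from the data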
SIAE inh conf = confirmation of human SIAE inhibitors. shares compounds with SIAE inh. SIAE FP-Rh activity-based probe, fluorescence polarization. inhibition, % at 9.66 µM. 13% of 2,300 active;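 active means mean inhibition of the replicates above the hit cutoff set in the primary screen, cut at about 17% in these data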;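 further: 0% = SIAE with DMSO and probe and 100% = probe without SIAE; inhibitors lower polarization as more probe stays unbound to SIAE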
The depositor's hits bear a star; . = no result given.

SMILES	HTRA1 inhibitor	mABHD4 FP	SIAE inh	JMJD2C inh	PRMT1 FP inh	SIAE inh conf
O=C(CSc1n[nH]c(-c2cccnc2)n1)OC1CCCCC1	-3.4	-4.0	17.8*	-0.9	2.0	-3.2
COC(=O)[C@]12C[C@H](CC(=O)NCc3cccc(C(F)(F)F)c3)C(=O)N(Cc3ccccc3)C1=C[C@H](C(C)(C)C)O[C@@H]2C	.	-3.5	27.5*	.	2.0	-1.7
CCOC(=O)c1c(-c2ccccc2)csc1NC(=O)/C(C#N)=C/c1ccc(O)c(OC)c1	-38.1	-8.8	18.9*	6.8	-3.7	13.6
COc1cc(/C=C(\C(=O)O)c2ccc(S(=O)(=O)N3CCCC3)s2)cc(OC)c1	-3.0	10.5	2.4	.	3.9	.
O=S(=O)(NCC(Nc1ccc(Cl)cc1)c1ccccc1)c1ccc(Cl)cc1 (stereo unspecified)	-39.6	-31.8	18.9*	-3.3	4.8	11.5
CC(C)(C)C(=O)NC1CCCCN(Cc2ccc(Cl)cc2)C1=O (stereo unspecified)	.	2.2	-3.4	.	-0.6	.
COc1ccc(-c2cc(NC(=O)Cc3c(C)[nH]c4ccccc34)ccc2Nc2cccnc2)cc1OC	.	4.9	17.4*	.	2.5	6.5
C=CCn1c(CNC(=O)c2cccs2)nnc1SCC(=O)c1ccc(Br)cc1	-12.5	-5.3	28.3*	-1.9	-0.7	1.9
COc1ccc2c(c1)CCc1sc(NC(=O)c3ccc(C)cc3)nc1-2	-8.6	10.4	17.5*	-2.5	-1.9	0.7
COc1ccc(C(=S)N2CCN(C)CC2)cc1Br	2.9	-6.4	4.9	-1.0	-2.1	.
CC(=O)c1ccccc1NC(=O)COC(=O)CCCN1C(=O)c2cccc3cccc(c23)C1=O	-3.3	-0.5	18.6*	0.4	0.4	2.7
Nc1ncnc2c1ncn2[C@@H]1O[C@H](C(=O)N2CCC(F)(F)CC2)[C@@H](O)[C@H]1O	.	-1.5	52.0*	.	1.1	56.8*
O=C1c2ccccc2C(c2nnnn2-c2ccc3c(c2)OCCO3)N1Cc1cccnc1 (stereo unspecified)	.	3.0	24.8*	.	-1.5	0.2
CCOC(=O)N1[C@@H]2C=C(C)[C@@H]2[C@@H]2[C@@H](C)C(=O)N21	4.7	-0.1	78.2*	-4.2	-1.1	85.6*
COc1ccc(N2CCN(C(=O)c3cc(S(=O)(=O)N4CCCCCC4)ccc3OC)CC2)cc1	-0.8	2.9	4.5	.	-2.4	.
CC(C)N(C(=O)Cn1c(=O)oc2ccccc21)c1ccccc1	2.2	-2.6	21.7*	-10.2	-3.3	-1.5
CC1(OC(=O)CCc2ccccc2)C(=O)C=C2C=C(c3ccc(C#N)cc3)N(Cc3ccccc3)C=C2C1=O (stereo unspecified)	25.0	9.9	6.5	-5.7	2.4	.
C=CCOC/C=C/C#CCN(Cc1ccc(OC)cc1OC)C(=O)Nc1ccccc1	.	-11.9	4.5	.	-0.4	.
COc1cccc(-c2cc(CNC(=O)[C@H]3O[C@@H](n4ccc(=O)[nH]c4=O)[C@H](O)[C@@H]3O)no2)c1	.	5.5	74.7*	.	-2.2	68.0*
Cc1ccc(NC(=O)CCS(=O)(=O)c2ccccc2)c(C)c1	.	0.2	6.5	.	3.4	.
COc1ccccc1CNC(=O)NC1CCN(CC(=O)Nc2ccc3c(c2)OCCO3)CC1	.	3.3	0.1	.	-2.7	.
COc1cccc(C(=O)N2CCCc3ccccc32)c1OC	1.9	-3.0	2.1	.	0.9	.
COc1cc(NC(=O)Nc2nc(C(N)C3CCCCC3)cs2)cc(OC)c1OC (stereo unspecified)	.	12.4	20.6*	.	3.1	9.6
C1=C(CCNc2ncnc3c2[nH]c2ccccc23)CCCC1	5.5	25.0	23.2*	11.2	-1.9	22.4*
COc1ccccc1-n1ccnc(SCC(=O)NCc2ccccc2Cl)c1=O	0.4	-0.5	-0.8	-3.0	20.4	.
O=C(NCCc1c[nH]c2ccccc12)OCc1cn(Cc2cccc(F)c2)nn1	.	0.7	0.3	.	3.9	.
NC(CSC1(c2ccc(Cl)cc2)c2ccccc2-c2ccccc21)C(=O)O (stereo unspecified)	-68.9	-23.5	-16.7	.	5.8	.
O=C(O)C1(c2ccccc2)CCN(S(=O)(=O)c2ccc(F)c(F)c2)CC1	-0.6	5.7	19.7*	-8.2	-0.6	4.4
COc1ccc(N2CCN(CCNS(=O)(=O)c3ccc(F)cc3)CC2)cc1	.	1.6	3.6	.	0.3	.
CCCCNC(=S)N/N=C/c1cccc(OCC)c1O	16.8	5.4	1.8	4.2	0.1	.

Assay outcomes from PubChem BioAssay.
